In ChEMBL document CHEMBL5230166, “Novel quinoline-piperazine hybrids: the design, synthesis and evaluation of antibacterial and antituberculosis properties” (RSC Med Chem, 2023):
≈ marks a conversion by molar mass, not a printed value.

Experiments:
Format in all cases: functional
Staphylococcus aureus [1] = experiment: Antibacterial activity against methicillin sensitive Staphylococcus aureus ATCC 29213 assessed as inhibition of bacterial growth incubated for 22 to 24 hrs; settings: time 22-24 hrs
How it was run: (§1)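 Broth MIC referenced to an earlier protocol. Inocula come from mid-log cultures sub-cultured on soybean casein digest agar, adjusted to McFarland (~10⁸ CFU/mL), then diluted to ~10⁵ CFU/mL. Compounds and controls are serially diluted from 64 to 0.03 µg/mL. Tested in triplicate, read after 22–24 h at 37 °C. MIC is the lowest concentration with no visible growth.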

Staphylococcus aureus [2] = experiment: Antibacterial activity against methicillin resistant Staphylococcus aureus ATCC 33591 assessed as inhibition of bacterial growth incubated for 22 to 24 hrs; settings: time 22-24 hrs
How it was run: (§2)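 Broth microdilution MIC. Strains were subcultured on Soybean Casein Digest Agar, and inocula were taken from mid-log culture, adjusted to McFarland (~10⁸ CFU/mL), then diluted to ~10⁵ CFU/mL. Serial dilutions ran from 64 to 0.03 µg/mL. Plates were incubated 22–24 h at 37 °C, in triplicate. MIC was the lowest concentration with no visible growth.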

[3] = tested on: Staphylococcus epidermidis; experiment: Antibacterial activity against clinical isolate methicillin resistant Staphylococcus epidermidis AB 735 assessed as inhibition of bacterial growth incubated for 22 to 24 hrs; settings: time 22-24 hrs
Enterococcus faecalis = experiment: Antibacterial activity against vancomycin resistant Enterococcus faecalis ATCC 700802 assessed as inhibition of bacterial growth incubated for 22 to 24 hrs; settings: time 22-24 hrs; how it was run: as §2
Enterococcus faecium = experiment: Antibacterial activity against Enterococcus faecium ATCC 49624 assessed as inhibition of bacterial growth incubated for 22 to 24 hrs; settings: time 22-24 hrs; how it was run: as §1
Escherichia coli = experiment: Antibacterial activity against clinical isolate Escherichia coli AB 117 assessed as inhibition of bacterial growth incubated for 22 to 24 hrs; settings: time 22-24 hrs
Klebsiella pneumoniae = experiment: Antibacterial activity against clinical isolate Klebsiella pneumoniae AB 356 assessed as inhibition of bacterial growth incubated for 22 to 24 hrs; settings: time 22-24 hrs
Pseudomonas aeruginosa = experiment: Antibacterial activity against clinical isolate Pseudomonas aeruginosa AB 645 assessed as inhibition of bacterial growth incubated for 22 to 24 hrs; settings: time 22-24 hrs
Acinetobacter baumannii = experiment: Antibacterial activity against clinical isolate Acinetobacter baumannii BAA 747 assessed as inhibition of bacterial growth incubated for 22 to 24 hrs; settings: time 22-24 hrs
Moraxella catarrhalis = experiment: Antibacterial activity against Moraxella catarrhalis ATCC 25238 assessed as inhibition of bacterial growth incubated for 22 to 24 hrs; settings: time 22-24 hrs; how it was run: as §1
[4] = tested on: Mycolicibacterium smegmatis; experiment: Antibacterial activity against Mycobacterium smegmatis ATCC 607 assessed as inhibition of bacterial growth incubated for 2 days by CLSI protocol based broth microdilution method; settings: ATCC 607, 48 h, time 2 day
How it was run: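 CLSI broth microdilution in Middlebrook 7H9 with 10% ADC. Compounds are dissolved in DMSO at 4.0 mg/mL (stock) and serially diluted from 64 to 0.015 µg/mL. Inoculum is ~10⁵ CFU/mL, checked by plating on 7H11 agar. Rifampin and levofloxacin are positive controls; drug-free broth with DMSO is the negative control. Growth inhibition is read after 2 days at 37 °C as MIC.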

[5] = tested on: Mycobacterium tuberculosis; experiment: Antibacterial activity against Mycobacterium tuberculosis H37Rv ATCC 25618 assessed as inhibition of bacterial growth incubated for 2 days by CLSI protocol based broth microdilution method; settings: H37Rv ATCC 25618, 48 h, time 2 day

| SMILES | MIC (Staphylococcus aureus [1]) | MIC (Staphylococcus aureus [2]) | MIC [3] | MIC (Enterococcus faecalis) | MIC (Enterococcus faecium) | MIC (Escherichia coli) | MIC (Klebsiella pneumoniae) | MIC (Pseudomonas aeruginosa) | MIC (Acinetobacter baumannii) | MIC (Moraxella catarrhalis) | MIC [4] | MIC [5] |
| --- | --- | --- | --- | --- | --- | --- | --- | --- | --- | --- | --- | --- |
| COc1cc(CN2CCN(S(=O)(=O)c3ccc(Cl)cc3Cl)CC2)nc2ccc(F)cc12 | > 64 µg/mL | > 64 µg/mL | > 64 µg/mL | > 64 µg/mL | > 64 µg/mL | > 64 µg/mL | > 64 µg/mL | > 64 µg/mL | > 64 µg/mL | > 64 µg/mL | > 64 µg/mL | > 64 µg/mL |
| COc1cc(CN2CCN(S(=O)(=O)c3ccc(C)cc3)CC2)nc2ccc(F)cc12 | 64 µg/mL (≈ 149 µM) | > 64 µg/mL | 32 µg/mL (≈ 74.5 µM) | > 64 µg/mL | > 64 µg/mL | > 64 µg/mL | > 64 µg/mL | > 64 µg/mL | > 64 µg/mL | 16 µg/mL (≈ 37.3 µM) | > 64 µg/mL | > 64 µg/mL |
| COc1ccc2nc(CN3CCN(S(=O)(=O)c4ccc(NC(C)=O)cc4)CC3)cc(OC)c2c1 | > 64 µg/mL | > 64 µg/mL | > 64 µg/mL | > 64 µg/mL | > 64 µg/mL | > 64 µg/mL | > 64 µg/mL | > 64 µg/mL | > 64 µg/mL | > 64 µg/mL | > 64 µg/mL | > 64 µg/mL |
| COc1ccc2nc(CN3CCN(S(=O)(=O)c4ccccc4C(F)(F)F)CC3)cc(OC)c2c1 | 4 µg/mL (≈ 8.07 µM) | 32 µg/mL (≈ 64.6 µM) | 16 µg/mL (≈ 32.3 µM) | 64 µg/mL (≈ 129 µM) | 8 µg/mL (≈ 16.1 µM) | 16 µg/mL (≈ 32.3 µM) | > 64 µg/mL | > 64 µg/mL | > 64 µg/mL | 1 µg/mL (≈ 2.02 µM) | > 64 µg/mL | > 64 µg/mL |
| COc1ccc2nc(CN3CCN(S(=O)(=O)c4cccs4)CC3)cc(OC)c2c1 | > 64 µg/mL | > 64 µg/mL | > 64 µg/mL | > 64 µg/mL | > 64 µg/mL | > 64 µg/mL | > 64 µg/mL | > 64 µg/mL | > 64 µg/mL | > 64 µg/mL | 32 µg/mL (≈ 73.8 µM) | > 64 µg/mL |
| COc1ccc2nc(CN3CCN(C(=O)c4ccccc4F)CC3)cc(OC)c2c1 | > 64 µg/mL | > 64 µg/mL | > 64 µg/mL | > 64 µg/mL | > 64 µg/mL | > 64 µg/mL | > 64 µg/mL | > 64 µg/mL | > 64 µg/mL | > 64 µg/mL | > 64 µg/mL | > 64 µg/mL |
| COc1ccc2nc(CN3CCN(S(=O)(=O)c4c(C)cc(C)cc4C)CC3)cc(OC)c2c1 | > 64 µg/mL | > 64 µg/mL | > 64 µg/mL | > 64 µg/mL | > 64 µg/mL | > 64 µg/mL | > 64 µg/mL | > 64 µg/mL | > 64 µg/mL | > 64 µg/mL | > 64 µg/mL | > 64 µg/mL |
| CNS(=O)(=O)N1CCN(Cc2cc(OC)c3cc(OC)ccc3n2)CC1 | > 64 µg/mL | > 64 µg/mL | > 64 µg/mL | > 64 µg/mL | > 64 µg/mL | > 64 µg/mL | > 64 µg/mL | > 64 µg/mL | > 64 µg/mL | > 64 µg/mL | > 64 µg/mL | > 64 µg/mL |
| COc1cccc(C(=O)N2CCN(Cc3cc(OC)c4cc(OC)ccc4n3)CC2)c1 | > 64 µg/mL | > 64 µg/mL | > 64 µg/mL | > 64 µg/mL | > 64 µg/mL | > 64 µg/mL | > 64 µg/mL | > 64 µg/mL | > 64 µg/mL | > 64 µg/mL | > 64 µg/mL | > 64 µg/mL |
| COc1ccc2nc(CN3CCN(C(=O)c4ccccc4OC)CC3)cc(OC)c2c1 | > 64 µg/mL | > 64 µg/mL | > 64 µg/mL | > 64 µg/mL | > 64 µg/mL | > 64 µg/mL | > 64 µg/mL | > 64 µg/mL | > 64 µg/mL | > 64 µg/mL | > 64 µg/mL | > 64 µg/mL |
| COc1ccc2nc(CN3CCN(C(=O)c4ccc(Cl)c(Cl)c4)CC3)cc(OC)c2c1 | > 64 µg/mL | > 64 µg/mL | > 64 µg/mL | > 64 µg/mL | > 64 µg/mL | > 64 µg/mL | > 64 µg/mL | > 64 µg/mL | > 64 µg/mL | 64 µg/mL (≈ 139 µM) | > 64 µg/mL | > 64 µg/mL |
| COc1ccc2nc(CN3CCN(S(=O)(=O)c4cccc5ccccc45)CC3)cc(OC)c2c1 | > 64 µg/mL | > 64 µg/mL | > 64 µg/mL | > 64 µg/mL | > 64 µg/mL | > 64 µg/mL | > 64 µg/mL | > 64 µg/mL | > 64 µg/mL | > 64 µg/mL | > 64 µg/mL | > 64 µg/mL |
